ChEMBL document CHEMBL1155775, “Pharmacokinetics of the antiviral agent beta-D-2'-deoxy-2'-fluoro-2'-C-methylcytidine in rhesus monkeys” (Antimicrob Agents Chemother, 2007)

Key:
[1] = Metabolic stability in rhesus monkey whole blood at 1000 dpm/pmol after 0.5 hrs at 37 degC; format: ADME, tissue-based, Macaca mulatta; conditions: read-out: Stability
How it was run: (§1)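 3H-labeled nucleoside (10 μM, 1,000 dpm/pmol) incubated in human or monkey whole blood at 37°C for 0–48 h. Aliquots centrifuged, supernatant extracted with acetonitrile, dried, redissolved in water and run on ion-pairing reverse-phase C18 HPLC (ammonium acetate/tetrabutylammonium phosphate pH 7.0, methanol) to measure parent and deaminated product. Each time point in replicate.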

[2] = Apparent volume of distribution with respect to bioavailability in rhesus monkey at 33.3 mg/kg, po administered as single dose; format: ADME, organism-based, Macaca mulatta; conditions: in vivo, read-out: Vc/F
How it was run: (§2)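 Three rhesus monkeys; single 33.3 mg/kg oral dose by gastric intubation in water, then after ≥4-week washout i.v. bolus via femoral vein in sterile normal saline; anesthetized (ketamine plus Telazol i.m.) for 4 h. Femoral venous blood at 0–24 h; serum by HPLC-UV 270 nm, 3TC internal standard. Noncompartmental analysis per animal and pooled; AUC by trapezoid extrapolated to infinity; F = AUCoral/AUCi.v.; MAT = MRToral − MRTi.v.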

[3] = Drug level in rhesus monkey cerebrospinal fluid at 33.3 mg/kg, iv administered as single dose after 1 hr; format: ADME, organism-based, Macaca mulatta; parameters: dose 33.3 mg/kg, route intravenous; conditions: read-out: Drug uptake
How it was run: (§3)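 Same three anesthetized rhesus monkeys given single 33.3 mg/kg oral (water, gastric intubation) or i.v. (saline, femoral vein) dose. CSF taken 1 h post-dose by cisternal or lumbar tap; 3TC internal standard added, analyzed by reverse-phase HPLC with UV detection at 270 nm against standards in water (0.1–25 μg/ml).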

Rhesus monkey [4] = assay: Mean absorption time in rhesus monkey at 33.3 mg/kg, po administered as single dose; format: ADME, organism-based, Macaca mulatta; parameters: dose 33.3 mg/kg, route oral; conditions: in vivo; how it was run: as §2
[5] = Metabolic stability in rhesus monkey whole blood at 1000 dpm/pmol after 48 hrs at 37 degC; format: ADME, tissue-based, Macaca mulatta; conditions: read-out: Stability; how it was run: as §1
[6] = Metabolic stability in human whole blood at 1000 dpm/pmol after 2 hrs at 37 degC; format: ADME, tissue-based; conditions: read-out: Stability; how it was run: as §1
[7] = Clearance in rhesus monkey at 33.3 mg/kg, po administered as single dose; format: ADME, organism-based, Macaca mulatta; parameters: dose 33.3 mg/kg, route oral; conditions: in vivo; how it was run: as §2
Rhesus monkey [8] = assay: Apparent volume of distribution with respect to bioavailability in rhesus monkey at 33.3 mg/kg, iv administered as single dose; format: ADME, organism-based, Macaca mulatta; conditions: in vivo; how it was run: as §2
[9] = AUC in rhesus monkey at 33.3 mg/kg, po administered as single dose; format: ADME, organism-based, Macaca mulatta; parameters: dose 33.3 mg/kg, route oral; conditions: plasma; how it was run: as §2
[10] = Drug level in rhesus monkey cerebrospinal fluid assessed as 2'-deoxy-2'-fluoro-2'-C-methyluridine level at 33.3 mg/kg, iv administered as single dose after 1 hr; format: ADME, organism-based, Macaca mulatta; parameters: dose 33.3 mg/kg, route intravenous; conditions: in vivo, read-out: Drug uptake; how it was run: as §3
[11] = Metabolic stability in human whole blood at 1000 dpm/pmol after 10 hrs at 37 degC; format: ADME, tissue-based; conditions: read-out: Stability; how it was run: as §1
[12] = Metabolic stability in human whole blood at 1000 dpm/pmol after 0.25 hrs at 37 degC; format: ADME, tissue-based; conditions: read-out: Stability; how it was run: as §1
[13] = Stability in rhesus monkey urine at 33.3 mg/kg assessed as unchanged drug dose administered as single dose during 8 hrs; format: ADME, organism-based, Macaca mulatta; parameters: dose 33.3 mg/kg; conditions: read-out: Stability
How it was run: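 Catheterized rhesus monkeys given single 33.3 mg/kg oral or i.v. dose; urine collected in intervals over 0–8 h, kept on ice then frozen at −70°C; diluted 20-fold (oral) or 50-fold (i.v.), 3TC internal standard added, parent and deaminated uridine metabolite quantified by HPLC-UV 270 nm; percent of dose recovered.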

[14] = Volume of distribution at steady state in rhesus monkey at 33.3 mg/kg, iv administered as single dose; format: ADME, organism-based, Macaca mulatta; parameters: dose 33.3 mg/kg, route intravenous; conditions: in vivo, read-out: Vdss; how it was run: as §2
[15] = Metabolic stability in human whole blood at 1000 dpm/pmol after 48 hrs at 37 degC; format: ADME, tissue-based; conditions: read-out: Stability; how it was run: as §1
[16] = Metabolic stability in human whole blood at 1000 dpm/pmol after 4 hrs at 37 degC; format: ADME, tissue-based; conditions: read-out: Stability; how it was run: as §1
[17] = Apparent oral clearance in rhesus monkey at 33.3 mg/kg, po administered as single dose; format: ADME, organism-based, Macaca mulatta; parameters: dose 33.3 mg/kg, route oral; conditions: in vivo; how it was run: as §2
[18] = Metabolic stability in rhesus monkey whole blood at 1000 dpm/pmol after 2 hrs at 37 degC; format: ADME, tissue-based, Macaca mulatta; conditions: read-out: Stability; how it was run: as §1
[19] = Clearance in rhesus monkey at 33.3 mg/kg, iv administered as single dose; conditions: in vivo
[20] = Metabolic stability in human whole blood at 1000 dpm/pmol after 8 hrs at 37 degC; format: ADME, tissue-based; conditions: read-out: Stability; how it was run: as §1
[21] = Metabolic stability in rhesus monkey whole blood at 1000 dpm/pmol after 10 hrs at 37 degC; format: ADME, tissue-based, Macaca mulatta; conditions: read-out: Stability; how it was run: as §1
[22] = Mean residence time in rhesus monkey at 33.3 mg/kg, po administered as single dose; format: ADME, organism-based, Macaca mulatta; parameters: dose 33.3 mg/kg, route oral; conditions: in vivo; how it was run: as §2
[23] = Tmax in rhesus monkey at 33.3 mg/kg, iv administered as single dose; format: ADME, organism-based, Macaca mulatta; parameters: dose 33.3 mg/kg, route intravenous; conditions: in vivo
How it was run: (§4)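 Three rhesus monkeys, anesthetised with ketamine plus tiletamine/zolazepam, received a single 33.3 mg/kg bolus in sterile normal saline via the femoral vein. Serum was acetonitrile-extracted with 3TC as internal standard and assayed by reverse-phase HPLC-UV at 270 nm. Peak concentration and its time were taken as observed; noncompartmental analysis.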

[24] = Metabolic stability in human whole blood at 1000 dpm/pmol after 1 hr at 37 degC; format: ADME, tissue-based; conditions: read-out: Stability; how it was run: as §1
[25] = Oral bioavailability in rhesus monkey at 33.3 mg/kg, po administered as single dose; format: ADME, organism-based, Macaca mulatta; conditions: in vivo; how it was run: as §2
[26] = Metabolic stability in rhesus monkey whole blood at 1000 dpm/pmol after 0.25 hrs at 37 degC; format: ADME, tissue-based, Macaca mulatta; conditions: read-out: Stability; how it was run: as §1
[27] = AUC in rhesus monkey at 33.3 mg/kg, iv administered as single dose; format: ADME, organism-based, Macaca mulatta; parameters: dose 33.3 mg/kg, route intravenous; conditions: plasma; how it was run: as §2
[28] = Metabolic stability in human whole blood at 1000 dpm/pmol after 24 hrs at 37 degC; format: ADME, tissue-based; conditions: read-out: Stability; how it was run: as §1
[29] = Drug level in rhesus monkey cerebrospinal fluid at 33.3 mg/kg, po administered as single dose after 1 hr; format: ADME, organism-based, Macaca mulatta; parameters: dose 33.3 mg/kg, route oral; conditions: read-out: Drug uptake; how it was run: as §3
[30] = Terminal half life in rhesus monkey at 33.3 mg/kg, iv administered as single dose; format: ADME, organism-based, Macaca mulatta; parameters: dose 33.3 mg/kg, route intravenous; conditions: in vivo, read-out: beta t1/2 (converted); how it was run: as §2
Hepatitis C virus = assay: Antiviral activity against HCV in human Huh7 cells by replicon based assay; format: functional, Hepacivirus hominis; conditions: Huh-7
[31] = Cmax in rhesus monkey at 33.3 mg/kg, iv administered as single dose; format: ADME, organism-based, Macaca mulatta; parameters: dose 33.3 mg/kg, route intravenous; conditions: in vivo; how it was run: as §4
HepG2 = assay: Cytotoxicity against human HepG2 cells; format: cell-based
[32] = Metabolic stability in rhesus monkey whole blood at 1000 dpm/pmol after 24 hrs at 37 degC; format: ADME, tissue-based, Macaca mulatta; conditions: read-out: Stability; how it was run: as §1
[33] = Metabolic stability in rhesus monkey whole blood at 1000 dpm/pmol after 1 hr at 37 degC; format: ADME, tissue-based, Macaca mulatta; conditions: read-out: Stability; how it was run: as §1
[34] = Terminal half life in rhesus monkey at 33.3 mg/kg, po administered as single dose; format: ADME, organism-based, Macaca mulatta; parameters: dose 33.3 mg/kg, route oral; conditions: in vivo, read-out: beta t1/2 (converted); how it was run: as §2
[35] = Mean residence time in rhesus monkey at 33.3 mg/kg, iv administered as single dose; format: ADME, organism-based, Macaca mulatta; parameters: dose 33.3 mg/kg, route intravenous; conditions: in vivo; how it was run: as §2
[36] = Metabolic stability in human whole blood at 1000 dpm/pmol after 0.5 hrs at 37 degC; format: ADME, tissue-based; conditions: read-out: Stability; how it was run: as §1
[37] = Metabolic stability in rhesus monkey whole blood at 1000 dpm/pmol after 8 hrs at 37 degC; format: ADME, tissue-based, Macaca mulatta; conditions: read-out: Stability; how it was run: as §1
[38] = Metabolic stability in rhesus monkey whole blood at 1000 dpm/pmol after 4 hrs at 37 degC; format: ADME, tissue-based, Macaca mulatta; conditions: read-out: Stability; how it was run: as §1
[39] = Metabolic stability in human whole blood assessed as 2'-deoxy-2'-fluoro-2'-C-methyluridine level at 1000 dpm/pmol after 24 hrs at 37 degC; format: ADME, tissue-based; how it was run: as §1
[40] = Metabolic stability in rhesus monkey whole blood assessed as 2'-deoxy-2'-fluoro-2'-C-methyluridine level at 1000 dpm/pmol after 24 hrs at 37 degC; format: ADME, tissue-based, Macaca mulatta; how it was run: as §1

## C[C@@]1(F)[C@H](O)[C@@H](CO)O[C@H]1n1ccc(N)nc1=O
[1]
  remaining at 0.5 h: 100%
[2]
  Vd/F: 21.9 L/kg
[3]
  concentration at 1 h: 3670 nM
Rhesus monkey [4]
  MAT: 4.61 h
[5]
  remaining at 48 h: 80%
[6]
  remaining at 2 h: 100%
[7]
  CL/F: 48 mL/min/kg
Rhesus monkey [8]
  Vc/F: 4.8 L/kg
[9]
  AUC: 44.1 µM·h
[10]
  concentration: 1380 nM
[11]
  remaining at 10 h: 99.1%
[12]
  remaining at 0.25 h: 100%
[13]
  dose excreted at 8 h: 6%
[14]
  Vd: 1.51 L/kg
[15]
  remaining at 48 h: 83.7%
[16]
  remaining at 4 h: 100%
[17]
  CL/F: 48 mL/min/kg
[18]
  remaining at 2 h: 100%
[19]
  clearance: 10 mL/min/kg
[20]
  remaining at 8 h: 100%
[21]
  remaining at 10 h: 97.2%
[22]
  MRT: 7.11 h
[23]
  Tmax: 0.25 h
[24]
  remaining at 1 h: 100%
[25]
  bioavailability: 24%
[26]
  remaining at 0.25 h: 100%
[27]
  AUC: 235 µM·h
[28]
  remaining at 24 h: 95.1%
[29]
  concentration at 1 h: 280 nM
[30]
  half-life: 4.54 h
Hepatitis C virus
  EC90: 5.4 µM
[31]
  Cmax: 154000 nM
HepG2
  Activity: > 100 µM
[32]
  remaining at 24 h: 93.1%
[33]
  remaining at 1 h: 100%
[34]
  half-life: 5.64 h
[35]
  MRT: 2.5 h
[36]
  remaining at 0.5 h: 100%
[37]
  remaining at 8 h: 100%
[38]
  remaining at 4 h: 100%

## C[C@@]1(F)[C@H](O)[C@@H](CO)O[C@H]1n1ccc(=O)[nH]c1=O
[39]
  Stability: 4.9%
[40]
  Stability: 6.9%
